# Compound activity: PubChem BioAssay, Sanford-Burnham Center for Chemical Genomics
# bIAP inhibitor – intestinal alkaline phosphatase (bovine) inhibition; inhibition, % at 20 µM; AID 1019; purified bovine IAP, CDP-star luminescence, 30 min; 190,000 tested, under 10 active;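 active means over 50% inhibition of intestinal alkaline phosphatase at 20 µM in the single-dose screen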
#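 Assay system: bovine IAP enzyme; medium: DEA buffer 100 mM, pH 9.8, with MgCl2 1.0 mM, ZnCl2 0.02 mM; doses: 20 µM single dose; incubation: enzyme reaction for 30 min at room temperature; detection: CDP-star luminescence signal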
# mIAP act – increases mouse intestinal alkaline phosphatase activity; muIAP, CDP-Star luminescence, 30 min; active compounds read high; 1 = vehicle-only enzyme signal, 0 = enzyme-free wells; activation factor at 10 µM; 330,000 compounds, 0.24% hits; AID 2805;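 active means activation factor of at least 2 at 20 µM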
#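 Assay system: mouse IAP enzyme; reagent: chemiluminescent substrate CDP-Star; dosing: test compounds delivered from DMSO solution; schedule: 30 min at room temperature; measured by: luminescence from enzymatic CDP-Star hydrolysis; controls: DMSO-only wells and no-enzyme negative control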
# bIAP act – increases bovine intestinal alkaline phosphatase activity. purified bovine IAP, CDP-star luminescence, 30 min; active compounds read high; fold of DMSO-control signal, blank-subtracted. activation factor at 20 µM. 200,000 compounds, 0.17% hits. AID 1016;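 active means activation factor of 2 or more at 20 µM, a signal rise over negative controls twice the positive control's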
# mIAP block – mouse IAP inhibition; purified mouse IAP, CDP-Star luminescence, 30 min; inhibition, % at 10 µM; 330,000 compounds, 0.2% hits;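 active means inhibition of at least 40% at 10 µM in the primary screen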;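 further: plate controls were DMSO with enzyme for no effect and no enzyme wells for full effect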
# hIAP act – increases human intestinal alkaline phosphatase activity; purified human IAP, CDP-Star luminescence, 30 min; active compounds read high; 1 = vehicle-only enzyme, 0 = enzyme-free background; activation factor at 10 µM; AID 2524; 330,000 compounds, 0.16% hits;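 active means activation factor of the enzyme at least 2-fold when tested at 20 µM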
# Target sequence (P09923 whole entry, looked up): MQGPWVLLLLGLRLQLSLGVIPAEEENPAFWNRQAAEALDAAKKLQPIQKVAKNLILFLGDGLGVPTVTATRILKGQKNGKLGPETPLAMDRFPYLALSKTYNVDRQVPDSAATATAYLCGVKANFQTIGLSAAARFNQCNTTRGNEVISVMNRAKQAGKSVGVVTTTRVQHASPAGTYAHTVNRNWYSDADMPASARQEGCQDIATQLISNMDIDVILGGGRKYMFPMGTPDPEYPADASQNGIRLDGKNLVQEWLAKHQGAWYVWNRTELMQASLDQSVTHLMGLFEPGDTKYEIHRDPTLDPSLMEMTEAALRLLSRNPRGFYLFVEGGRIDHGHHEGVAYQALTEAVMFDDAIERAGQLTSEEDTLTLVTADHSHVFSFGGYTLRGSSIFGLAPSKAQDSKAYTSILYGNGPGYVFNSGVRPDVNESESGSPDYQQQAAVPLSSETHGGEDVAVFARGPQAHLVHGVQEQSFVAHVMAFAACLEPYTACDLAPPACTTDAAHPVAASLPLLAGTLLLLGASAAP
# hIAP block – human IAP inhibition | purified IAP, CDP-Star luminescence, 30 min | inhibition, % at 10 µM | 330,000 compounds, 0.12% hits | AID 2544;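 active means inhibition reaching a set limit with compound at 10 µM in the primary screen, cut at about 35% in these data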;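 further: plate controls were DMSO wells with enzyme for no effect and no-enzyme buffer wells for full effect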
# mIAP inh confirm – mouse IAP inhibition confirmation; shares compounds with mIAP block; purified mouse IAP, CDP-Star luminescence, 30 min; inhibition, % at 10 µM; 11,000 compounds, 4.7% hits; AID 434971;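 active means inhibition of at least 40% at 10 µM in either of the two replicates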;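 further: plate controls were DMSO wells with enzyme for no effect and buffer wells lacking enzyme for full effect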
# The depositor's hits bear a star; i = inactive; · = no result given. Shown are actives, neighbours in structure and some others; about 0.79% of the full set was active somewhere.
SMILES,bIAP inhibitor,mIAP act,bIAP act,mIAP block,hIAP act,hIAP block,mIAP inh confirm
COc1cccc(NC(=S)NCCC(c2ccccc2)c2ccccc2)c1,-31.6,6.21*,1.3,i,0.902,9.8,-252.7
COc1cc(OC)c(NC(=O)CN(C)S(=O)(=O)c2ccc3[nH]c(=O)oc3c2)cc1Cl,·,0.363,·,63.7*,1.21,-21.0,85.9*
Cc1onc(-c2ccccc2)c1C(=O)Nc1ccc(OC(C)C)cc1,15.7,1.02,0.8,-2.2,1.12,-12.1,·
O=C(Nc1ccc(Cl)cc1)Nc1cc(S(=O)(=O)N2CCOCC2)ccc1N1CCCC1,-16.9,2.91*,1.2,-191.3,1.01,-0.6,-115.5
CC1CC(C)CN(C(=O)COC(=O)c2ccc(Cl)nc2)C1 (stereo unspecified),·,0.951,·,4.9,1.1,-10.3,·
CSc1cccc(NC(=O)C2CCN(S(=O)(=O)c3ccc(F)cc3)CC2)c1,-17.0,3.05*,1.2,-204.8,1.4,-39.7,-97.7
O=C(COc1ccccc1[N+](=O)[O-])N1CCN(c2ccccn2)CC1,·,0.952,·,4.8,1.04,-4.1,·
Cc1ccc(C2=NC(=O)/C(=C/c3cc(O)c(O)c(Br)c3)S2)cc1,29.0,0.474,0.7,52.6*,0.86,14.0,59.9*
Cc1ccc(OCc2cc(C(=O)NC3CCCCC3)no2)cn1,·,1.06,·,-6.0,1.17,-17.3,·
O=C(Nc1ccc(Cl)cc1)N[C@@H]1c2c(ccc3ccccc23)OC[C@@H]1CO,-11.4,13.2*,1.1,i,1.11,-10.6,-385.4
Cc1cccc(N2CC(C(=O)O)CC2=O)c1C (stereo unspecified),·,0.948,·,5.2,0.979,2.1,·
Cc1cccc(NC(=O)NCCCCc2ccccc2)c1,·,2.32*,·,-131.7,1.08,-7.9,-138.4
O=C(Nc1nc(-c2ccco2)c(-c2ccco2)s1)C1CC(=O)N(c2ccc3c(c2)OCCO3)C1 (stereo unspecified),5.1,0.46,0.9,54.0*,0.913,8.7,69.0*
CS(=O)(=O)c1ccc(-c2nnc(NC(=O)c3cccc(N4C(=O)CCC4=O)c3)o2)cc1,·,0.957,·,4.3,0.979,2.1,·
O=C(NC1CCN(C(=O)c2cccc([N+](=O)[O-])c2)CC1)c1ccccc1,·,1.1,·,-10.0,1.22,-22.0,·
Cc1ccc(NC(=O)NC2(C(=O)NCc3ccccc3)CCCCC2)cc1,7.9,2.75*,0.9,-174.6,0.805,19.5,-131.0
O=C(NCc1nc(-c2ccc(Cl)cc2)no1)c1ccc2c(c1)OCO2,·,0.96,·,4.0,0.893,10.7,·
CCCCN1/C(=C/c2ccc3ccccc3[n+]2CC)Sc2ccccc21,39.7,0.918,0.6,8.2,0.819,18.0,·
Cc1ccc(N(C)S(=O)(=O)c2cc3c(cc2C)NC(=O)CO3)cc1,·,0.924,·,7.6,0.814,18.6,·
CCOP(=O)(OCC)C(NC(=O)Nc1ccc(C)c(Cl)c1)c1ccccc1 (stereo unspecified),-5.5,3.37*,1.1,-237.1,0.916,8.4,-158.7
O=C(Nc1ccc(Cl)c(Cl)c1)Nc1cc(C(=O)N2CCOCC2)ccc1N1CCCCC1,·,10.1*,·,i,1.82,-82.5,-167.3
Cc1cc(C)c(C(=O)C(C)OC(=O)Cn2cnc3c2c(=O)n(C)c(=O)n3C)cc1C (stereo unspecified),·,0.953,·,4.7,0.988,1.2,·
CCc1ccc(CN2CCC(C(=O)Nc3cccc(-c4nnc(C)s4)c3)CC2)o1,·,0.975,·,2.5,1.21,-21.0,·
Cn1c(=O)c2c(nc(NC3CCCCC3)n2CC(=O)C23CC4CC(CC(C4)C2)C3)n(C)c1=O,-0.7,2*,1,-100.1,1.23,-23.4,-464.6
CC[n+]1ccccc1/C=C1\Sc2ccc(C)cc2N1C,·,0.912,·,8.8,1.09,-9.3,·
SMILES,bIAP inhibitor,mIAP act,bIAP act,mIAP block,hIAP act,hIAP block,mIAP inh confirm
O=C(CN1CCC(c2nc3ccccc3[nH]2)CC1)Nc1ccc2c(c1)OCO2,-13.3,1.14,1.1,-14.3,1.04,-3.8,·
CCC1CCC(NC(=O)Nc2cccc(OC)c2)CC1 (stereo unspecified),-13.7,2.2*,1.1,-119.9,1.19,-19.4,-137.0
CCn1c(CNc2nc3ccccc3n2C(C)C)nc2ccccc21,-210.4,2*,3.1*,-100.0,1.21,-21.2,-97.3
COc1ccccc1/C=c1\sc2nc(-c3ccco3)nn2c1=O,5.0,0.576,0.9,42.4*,0.779,22.1,70.4*
Cc1cccc(NC(=S)NC2CCSc3ccccc32)c1 (stereo unspecified),·,4.29*,·,-329.3,1.01,-1.3,-242.5
Cc1cc(F)ccc1S(=O)(=O)Nc1ccc(O)c(Sc2ncn[nH]2)c1,·,0.303,·,69.7*,1.06,-5.6,65.9*
COc1ccc(NC(=S)NCCC(c2ccccc2)c2ccccc2)c(OC)c1,-38.2,1.77,1.4,-76.9,1.02,-2.2,·
COc1cccc(NC(=O)CN(C)C(=O)CNC(=O)c2ccc3ccccc3c2)c1,·,0.993,·,0.7,1.15,-15.3,·
Cc1ccc(NC(=O)CN(C)S(=O)(=O)c2ccc3[nH]c(=O)oc3c2)c(C)c1,·,0.374,·,62.6*,0.945,5.5,88.2*
COC(=O)c1ccc(N2CCOCC2)c(NC(=O)Nc2cccc(OC)c2)c1,-1.0,1.23,1,-23.1,0.999,0.1,·
Cc1ccc(NC(=O)NC2CCCCCCC2)cc1C,·,3.33*,·,-232.6,1.46,-45.5,-155.9
COc1cc2c(ccc3cc(OC)c(OC)c(O)c32)cc1O,·,0.495,·,50.5*,0.942,5.8,58.2*
C#CCOCCOCCOCCNc1nc(N2CCN(C(=O)[C@H](CCC(=O)O)n3cc(C(N)CO)nn3)CC2)nc(N2CCN(C(=O)[C@H](CCC(=O)O)n3cc(C(N)[C@H](C)CC)nn3)CC2)n1 (stereo partly specified),-12.7,1.07,1.1,-7.4,0.988,1.2,·
COc1ccccc1NS(=O)(=O)c1cc([N+](=O)[O-])ccc1N/N=C/c1c[nH]c2ccccc12,47.1,0.783,0.5,21.7,0.892,10.8,·
Cc1cc(C)cc(C(=O)Nc2ccc(N3CCCC3)cc2)c1,-16.4,0.956,1.2,4.4,0.921,7.9,·
COc1cccc(C(O)c2nc3ccccc3n2C(C)C)c1OC (stereo unspecified),·,1.04,·,-4.5,1.25,-24.8,·
CCOC(=O)CCNC(=O)N1CCCC(C(=O)c2cc(C)c(OC)c(C)c2)C1 (stereo unspecified),·,1.07,·,-7.1,1.06,-5.9,·
COc1ccc(OC)c(NC(=O)C2CC(=O)N(Cc3ccco3)C2)c1 (stereo unspecified),·,1.04,·,-4.5,1.03,-2.7,·
CC(N=Cc1cc([N+](=O)[O-])ccc1O)c1ccccc1 (stereo unspecified),8.0,1.02,0.9,-2.0,1.1,-9.6,·
CCOC(=O)N1CCN(C(=O)COC(=O)C2CCN(S(=O)(=O)c3c(Cl)cccc3Cl)CC2)CC1,·,0.955,·,4.5,0.816,18.4,·
CN1CCS/C1=C\C=C1/SC(=S)N(CC(=O)O)C1=O,·,·,0.4,·,·,·,·
